Measurements taken from publication PMC7668563 (International journal of molecular biology (Edmond, Okla.), 2020).
Like-named read-outs stand apart in the source and are kept apart here.

What was measured:
[1] = test system: human breast adenocarcinoma cell line, MCF-7; test: MTT cell viability assay on MCF-7, 72 h exposure; format: cell-based; conditions: read-out: IC50 (±SD), MCF-7, MCF-7, 72 h of exposure
Summary of the method: (§1)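 HT-29 was grown in McCoy's 5A with 10% FBS. MCF-7 was grown in MEM with 10% FBS and 0.01 mg/mL insulin. Both were kept at 37°C, 5% CO2, trypsinized at 70–80% confluency and seeded at 1.5×10^4 cells/well for 24 h. Cells were then exposed for 72 h to test compound in 5% DMSO/95% medium, with DMSO-medium controls. MTT was added as a 2.67 mg/mL solution for 2 h. Formazan was dissolved in 10% Triton X-100/isopropanol and read at A570 minus A620. IC50 came from a sigmoidal fit of viability vs log concentration, eight replicas, triplicate, ±SD.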

[2] = test system: human colorectal adenocarcinoma cell line, HT-29; test: MTT cell viability assay on HT-29, 72 h exposure; format: cell-based; conditions: read-out: IC50 (±SD), HT-29, HT-29, 72 h of exposure
Summary of the method: as §1

[3] = target: T1, apo-human transferrin (apo-hTf) (Homo sapiens, UniProt P02787); test: UV-Vis absorbance titration of apo-hTf; format: binding
[4] = target: T1, apo-human transferrin (apo-hTf); test: Fluorescence quenching of apo-hTf; format: binding; conditions: for biomolecular quenching rate constant kq: kq=Ksv/τ0; for Stern-Volmer quenching constant Ksv / number of binding sites n: pH 7.4; for quenching association constant Ka: pH 7.4, modified Stern-Volmer
Summary of the method: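 Intrinsic fluorescence of apo-hTf in Tris-HCl pH 7.4 was titrated with test compound (Tris-HCl/2% DMSO). Conditions: excitation 280 nm, emission 290–500 nm, slits 10/5 nm, 1.0 cm quartz cell, at 296, 303, 310 and 317 K, triplicate titrations. Intensities were corrected for inner filter effect using absorbances at excitation and emission wavelengths. Ksv came from Stern-Volmer plots of F0/F vs [Q]; kq = Ksv/τ0 (τ0 ~1.0×10−8); Ka and n came from the modified Stern-Volmer equation.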

[5] = target: T1, apo-human transferrin (apo-hTf); test: Thermodynamic parameters of apo-hTf complex formation; format: binding
Summary of the method: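 Ksv values were obtained from apo-hTf fluorescence quenching at pH 7.4 at 296, 303, 310 and 317 K. ΔH°, ΔS° and ΔG° were derived from linear regression of ln(Ksv) vs 1/T (Van't Hoff equation).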

[6] = target: T1, apo-human transferrin (apo-hTf); test: Fluorescence resonance energy transfer; format: binding
Summary of the method: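 Emission spectrum of 1.0×10−5 mol L−1 apo-hTf and absorption spectrum of 1.0×10−5 mol L−1 test compound were recorded in 20 mM Tris-HCl pH 7.4 at room temperature, 260–450 nm, and their spectral overlap determined. E was calculated from apo-hTf fluorescence without and with equimolar test compound. R0 and donor–acceptor distance r came from Förster equations.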

[7] = target: T1, apo-human transferrin (apo-hTf); test: Far-UV circular dichroism titration of apo-hTf, secondary structure content
Summary of the method: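 Apo-hTf (4.0×10−7 mol L−1) in 2 mM Tris-HCl pH 7.4 was titrated with a 1.0×10−3 mol L−1 stock of test compound in Tris-HCl/2% DMSO, to final 0–2.4×10−6 mol L−1. Far-UV CD was recorded from 190–250 nm under nitrogen in a 1.0 cm cell: six scans at 100 nm/min. Baseline was buffer ± DMSO at room temperature. α-Helix was derived from MRE at 208 nm; β-sheet and random coil by the CD-RRG method.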

[8] = target: T1, apo-human transferrin (apo-hTf); conditions: cited from earlier work; for Ka: Cp2VCl2 bound to apo-hTf
[9] = apo-hTf:Cp2VCl2 complex, ref Zhang et al. 64

T1 sequence (P02787 20-698): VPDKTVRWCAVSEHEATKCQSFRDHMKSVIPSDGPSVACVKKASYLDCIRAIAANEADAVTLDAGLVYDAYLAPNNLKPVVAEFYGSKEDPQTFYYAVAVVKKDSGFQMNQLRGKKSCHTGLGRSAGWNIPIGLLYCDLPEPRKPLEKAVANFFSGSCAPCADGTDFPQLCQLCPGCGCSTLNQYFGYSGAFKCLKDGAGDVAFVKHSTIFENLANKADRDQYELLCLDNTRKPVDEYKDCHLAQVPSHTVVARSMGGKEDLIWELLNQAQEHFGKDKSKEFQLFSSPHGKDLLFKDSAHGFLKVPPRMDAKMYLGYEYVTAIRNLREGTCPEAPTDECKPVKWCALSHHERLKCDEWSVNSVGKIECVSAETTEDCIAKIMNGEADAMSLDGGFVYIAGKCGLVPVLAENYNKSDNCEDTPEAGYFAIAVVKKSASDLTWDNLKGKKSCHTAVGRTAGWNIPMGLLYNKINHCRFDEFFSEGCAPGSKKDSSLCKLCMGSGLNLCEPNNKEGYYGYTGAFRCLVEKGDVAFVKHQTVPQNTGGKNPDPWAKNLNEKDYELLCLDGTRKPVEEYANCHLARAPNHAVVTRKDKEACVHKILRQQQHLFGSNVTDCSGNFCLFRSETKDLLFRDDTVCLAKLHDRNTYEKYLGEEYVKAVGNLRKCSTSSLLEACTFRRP

Q: With [Cl-].[Cl-].[V+4].c1cc[cH-]c1.c1cc[cH-]c1 [Cp2VCl2] as the molecule, how does the IC50 [1] read?
A: 50 µM

Q: What about the IC50 [2] of the same molecule?
A: 33 µM

Q: And the “Ka at 280 nm” value ([3]; absorbance at 280 nm)?
A: 3240 M⁻¹

Q: What about the “Ka at 361 nm” value ([3]; absorbance at 361 nm) of the same molecule?
A: 2670 M⁻¹

Q: What about the “Association constants, Ka, 280 nm” value ([3]; absorbance of apo-hTf at 280 nm, pH 7.4) of the same molecule?
A: 3.24 10^3 M^−1

Q: And the “Association constants, Ka, 361 nm” value ([3]; absorbance of apo-hTf at 361 nm, pH 7.4)?
A: 2.67 10^3 M^−1

Q: What about the “biomolecular quenching rate constant kq” value ([4]; 296 K) of the same molecule?
A: 3.564e+12 M⁻¹ s⁻¹

Q: What about the “Stern-Volmer quenching constant Ksv” value ([4]; 296 K) of the same molecule?
A: 35640 M⁻¹

Q: And the “number of binding sites n” value ([4]; 296 K)?
A: 1.23

Q: What about the “quenching association constant Ka” value ([4]; 296 K) of the same molecule?
A: 444400 M⁻¹

Q: What about the “biomolecular quenching rate constant kq” value ([4]; 303 K) of the same molecule?
A: 4.085e+12 M⁻¹ s⁻¹

Q: What about the “Stern-Volmer quenching constant Ksv” value ([4]; 303 K) of the same molecule?
A: 40850 M⁻¹

Q: And the “number of binding sites n” value ([4]; 303 K)?
A: 1.2

Q: What about the “quenching association constant Ka” value ([4]; 303 K) of the same molecule?
A: 337500 M⁻¹

Q: What about the “biomolecular quenching rate constant kq” value ([4]; 310 K) of the same molecule?
A: 4.26e+12 M⁻¹ s⁻¹

Q: And the “Stern-Volmer quenching constant Ksv” value ([4]; 310 K)?
A: 42600 M⁻¹

Q: What about the “number of binding sites n” value ([4]; 310 K) of the same molecule?
A: 1.16

Q: What about the “quenching association constant Ka” value ([4]; 310 K) of the same molecule?
A: 240500 M⁻¹

Q: What about the “biomolecular quenching rate constant kq” value ([4]; 317 K) of the same molecule?
A: 4.936e+12 M⁻¹ s⁻¹

Q: And the “Stern-Volmer quenching constant Ksv” value ([4]; 317 K)?
A: 49360 M⁻¹

Q: And the “number of binding sites n” value ([4]; 317 K)?
A: 1.11

Q: What about the “quenching association constant Ka” value ([4]; 317 K) of the same molecule?
A: 159800 M⁻¹

Q: What about the “∆G°” value ([5]; 296 K) of the same molecule?
A: -6.169 kcal/mol

Q: What about the “∆G°” value ([5]; 303 K) of the same molecule?
A: -6.379 kcal/mol

Q: What about the “∆G°” value ([5]; 310 K) of the same molecule?
A: -6.587 kcal/mol

Q: And the “∆G°” value ([5]; 317 K)?
A: -6.797 kcal/mol

Q: What about the “∆H°” value ([5]; pH 7.4, from Ksv at 296-317 K) of the same molecule?
A: 2.713 kcal/mol

Q: And the “∆S°” value ([5]; pH 7.4, from Ksv at 296-317 K)?
A: 125.52 J/mol K

Q: And the “Förster critical energy transfer distance R0” value ([6]; k^2=2/3, n=1.336, ØD=0.118)?
A: 1.78 nm

Q: And the “binding distance r (donor-acceptor)” value ([6]; k^2=2/3, n=1.336, ØD=0.118)?
A: 2.08 nm

Q: And the “efficiency of energy transfer E” value ([6]; room temperature, 1.0×10^−5 mol L^−1 each)?
A: 0.281

Q: And the “other secondary structure content of apo-hTf” value ([7]; compound concentration 0.4 (M))?
A: 20%

Q: What about the “random coil content of apo-hTf” value ([7]; compound concentration 0.4 (M)) of the same molecule?
A: 33.7%

Q: And the “α-helix content of apo-hTf” value ([7]; compound concentration 0.4 (M))?
A: 28.4%

Q: And the “β-sheet content of apo-hTf” value ([7]; compound concentration 0.4 (M))?
A: 17.9%

Q: And the “other secondary structure content of apo-hTf” value ([7]; compound concentration 0.8 (M))?
A: 20.1%

Q: And the “random coil content of apo-hTf” value ([7]; compound concentration 0.8 (M))?
A: 33.9%

Q: And the “α-helix content of apo-hTf” value ([7]; compound concentration 0.8 (M))?
A: 27.9%

Q: And the “β-sheet content of apo-hTf” value ([7]; compound concentration 0.8 (M))?
A: 18.1%

Q: And the “other secondary structure content of apo-hTf” value ([7]; compound concentration 1.2 (M))?
A: 20.4%

Q: What about the “random coil content of apo-hTf” value ([7]; compound concentration 1.2 (M)) of the same molecule?
A: 34.1%

Q: And the “α-helix content of apo-hTf” value ([7]; compound concentration 1.2 (M))?
A: 27.2%

Q: What about the “β-sheet content of apo-hTf” value ([7]; compound concentration 1.2 (M)) of the same molecule?
A: 18.3%

Q: What about the “other secondary structure content of apo-hTf” value ([7]; compound concentration 1.6 (M)) of the same molecule?
A: 20.7%

Q: What about the “random coil content of apo-hTf” value ([7]; compound concentration 1.6 (M)) of the same molecule?
A: 34.3%

Q: And the “α-helix content of apo-hTf” value ([7]; compound concentration 1.6 (M))?
A: 26.5%

Q: And the “β-sheet content of apo-hTf” value ([7]; compound concentration 1.6 (M))?
A: 18.5%

Q: What about the “other secondary structure content of apo-hTf” value ([7]; compound concentration 2 (M)) of the same molecule?
A: 20.8%

Q: What about the “random coil content of apo-hTf” value ([7]; compound concentration 2 (M)) of the same molecule?
A: 34.5%

Q: What about the “α-helix content of apo-hTf” value ([7]; compound concentration 2 (M)) of the same molecule?
A: 25.8%

Q: And the “β-sheet content of apo-hTf” value ([7]; compound concentration 2 (M))?
A: 18.9%

Q: And the “other secondary structure content of apo-hTf” value ([7]; compound concentration 2.4 (M))?
A: 21.1%

Q: And the “random coil content of apo-hTf” value ([7]; compound concentration 2.4 (M))?
A: 34.6%

Q: What about the “α-helix content of apo-hTf” value ([7]; compound concentration 2.4 (M)) of the same molecule?
A: 25.1%

Q: What about the “β-sheet content of apo-hTf” value ([7]; compound concentration 2.4 (M)) of the same molecule?
A: 19.2%

Q: And the Ka ([8]; ref Du et al. 63)?
A: 137000 M⁻¹

Q: And the Ka ([8]; ref Zhang et al. 64)?
A: 32800 M⁻¹

Q: And the Ksv [8, 9]?
A: 30400 M⁻¹

Q: What about the kq [8, 9] of the same molecule?
A: 3.04e+12 M⁻¹ s⁻¹
